We go through 2 molecules from ChEMBL document CHEMBL1671756, “In vitro and in vivo antifungal susceptibilities of the Mucoralean fungus Cunninghamella” (2010).

Calls of active or inactive are those of the source. The calls are words filed in the database; no cut-off is given here.

Format in all cases: functional, organism-based
Assay [1] has as its system Cunninghamella bertholletiae. Nature of the assay: Antifungal activity against Cunninghamella bertholletiae UTHSC 05-2275 infected in diabetic OF1 mouse assessed as increase in mouse survival rate at 40 mg/kg, po qd administered 1 day after infection for 7 days relative to untreated control. Set-up: dose 40 mg/kg. In outline: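 Male OF1 mice made diabetic with streptozocin 210 mg/kg i.p.; blood glucose above 250 mg/dl at day 10 required. Infected i.v. via the tail vein with 1 × 10⁵ CFU sporangiospores in 0.2 ml saline. Ceftazidime 5 mg/day s.c. on days 1–7. Oral once-daily treatment from day 1 for 7 days; 10 mice per group; followed for 20 days; Kaplan-Meier mean survival time, log-rank test.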

Assay [2] relates to Cunninghamella bertholletiae. The assay is described as follows: Antifungal activity against Cunninghamella bertholletiae UTHSC 04-2581 infected in neutropenic OF1 mouse assessed as increase in mouse survival rate at 60 mg/kg, po qd administered 1 day after infection for 7 days relative to untreated control. Set-up: dose 60 mg/kg. The method in brief: (§1)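 Male OF1 mice, about 30 g, made neutropenic with cyclophosphamide 200 mg/kg i.p. plus 5-fluorouracil 150 mg/kg i.v. 1 day before challenge. Infected i.v. via the lateral tail vein with 1 × 10⁴ CFU of hemacytometer-counted sporangiospores in 0.2 ml saline. Ceftazidime 5 mg/day s.c. on days 1–7. Oral treatment started 24 h after challenge; 10 mice per group; checked daily for 20 days; Kaplan-Meier mean survival time, log-rank test.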

Assay [3] relates to Cunninghamella bertholletiae. The assay is described as follows: Antifungal activity against Cunninghamella bertholletiae UTHSC 04-2581 infected in neutropenic OF1 mouse assessed as decreased fungal load in brain at 60 mg/kg, po qd administered 1 day post infection measured after 4 to 5 days relative to untreated control. Set-up: dose 60 mg/kg. In outline:
(§2)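 Neutropenic male OF1 mice (cyclophosphamide 200 mg/kg i.p. plus 5-fluorouracil 150 mg/kg i.v., day −1) were given 1 × 10⁴ CFU sporangiospores i.v. in 0.2 ml saline. Treatment from 24 h: 0.8 mg/kg i.v. or oral doses once daily; 10 mice per group. Killed at day 5 (day 4 if moribund). About half of brain, lungs and kidneys homogenized in saline; 10-fold dilutions plated on PDA for 24 h at 35°C; log₁₀ CFU/g tissue.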

For assay [4], the system named is Cunninghamella bertholletiae. Nature of the assay: Antifungal activity against Cunninghamella bertholletiae UTHSC 05-2275 infected in neutropenic OF1 mouse assessed as increase in mouse survival rate at 40 mg/kg, po qd administered 1 day after infection for 7 days relative to untreated control. Further details: dose 40 mg/kg. In outline: as §1
For assay [5], the system named is Cunninghamella bertholletiae. The assay is described as follows: Antifungal activity against Cunninghamella bertholletiae FMR-9598 infected in neutropenic OF1 mouse assessed as decreased fungal load in brain at 0.8 mg/kg, iv qd administered 1 day post infection measured after 4 to 5 days relative to untreated control. Further details: dose 0.8 mg/kg. The method in brief: as §2

In assay [6] the test system is Cunninghamella bertholletiae. The assay is described as follows: Antifungal activity against Cunninghamella bertholletiae UTHSC 06-1945 infected in neutropenic OF1 mouse assessed as increase in mouse survival rate at 60 mg/kg, po qd administered 1 day after infection. Further details: dose 60 mg/kg. In outline: as §1
For assay [7], the system named is Cunninghamella bertholletiae. The assay is described as follows: Antifungal activity against Cunninghamella bertholletiae UTHSC 05-2275 infected in neutropenic OF1 mouse assessed as increase in mouse survival rate at 60 mg/kg, po qd administered 1 day after infection for 7 days relative to untreated control. Set-up: dose 60 mg/kg. In outline:
as §1

The test system of assay [8] is Cunninghamella bertholletiae. The assay is described as follows: Antifungal activity against Cunninghamella bertholletiae UTSCH 05-2275 infected in diabetic OF1 mouse assessed as decreased fungal load in brain at 60 mg/kg, po qd administered 1 day post infection measured after 4 to 5 days relative to untreated control. Further details: dose 60 mg/kg. In outline:
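Diabetic male OF1 mice (streptozocin 210 mg/kg i.p.; glucose above 250 mg/dl) were challenged i.v. with 1 × 10⁵ CFU sporangiospores. Oral once-daily dosing from day 1 for 7 days; 10 mice per group. Killed at day 5 (day 4 if moribund). About half of each organ homogenized in saline; serial 10-fold dilutions plated on PDA for 24 h at 35°C; log₁₀ CFU/g tissue.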

In assay [9] the test system is Cunninghamella bertholletiae. Nature of the assay: Antifungal activity against Cunninghamella bertholletiae UTHSC 05-2275 infected in neutropenic OF1 mouse assessed as decreased fungal load in kidney at 40 mg/kg, po qd administered 1 day post infection measured after 4 to 5 days relative to untreated control. Further details: dose 40 mg/kg. In outline:
as §2

The test system of assay [10] is Cunninghamella bertholletiae. Nature of the assay: Antifungal activity against Cunninghamella bertholletiae UTHSC 05-2275 infected in neutropenic OF1 mouse assessed as decreased fungal load in brain at 60 mg/kg, po qd administered 1 day post infection measured after 4 to 5 days relative to untreated control. Set-up: dose 60 mg/kg. In outline: as §2
Assay [11] concerns Cunninghamella bertholletiae. Nature of the assay: Antifungal activity against Cunninghamella bertholletiae UTHSC 05-2275 infected in diabetic OF1 mouse assessed as increase in mouse survival rate at 0.8 mg/kg, iv qd administered 1 day after infection for 7 days relative to untreated control. Further details: dose 0.8 mg/kg. In outline: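 Male OF1 mice were made diabetic with streptozocin 210 mg/kg i.p. Diabetes was confirmed by blood glucose >250 mg/dl at day 10. Challenge was 1 × 10⁵ CFU in 0.2 ml saline i.v. (tail vein), with ceftazidime 5 mg/day s.c. on days 1–7. Treatment began 1 day after challenge for 7 days. There were 10 mice/group, checked daily for 20 days. Kaplan-Meier analysis with log-rank comparison.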

Assay [12] deals with Cunninghamella bertholletiae. The assay is described as follows: Antifungal activity against Cunninghamella bertholletiae FMR 9598 infected in neutropenic OF1 mouse assessed as increase in mouse survival rate at 0.8 mg/kg, iv qd administered 1 day after infection for 7 days relative to untreated control. Set-up: dose 0.8 mg/kg. In outline:
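Male OF1 mice (~30 g) were made neutropenic with cyclophosphamide 200 mg/kg i.p. plus 5-fluorouracil 150 mg/kg i.v. 1 day before challenge. Challenge was 1 × 10⁴ CFU sporangiospores in 0.2 ml saline via the lateral tail vein. Mice got ceftazidime 5 mg/day s.c. on days 1–7. Dosing started 24 h post-challenge for 7 days. There were 10 mice/group, observed daily for 20 days. Kaplan-Meier analysis with log-rank test.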

Assay [13] relates to Cunninghamella bertholletiae. Nature of the assay: Antifungal activity against Cunninghamella bertholletiae UTHSC 05-2275 infected in neutropenic OF1 mouse assessed as decreased fungal load in kidney at 0.8 mg/kg, iv qd administered 1 day post infection measured after 4 to 5 days relative to untreated control. Further details: dose 0.8 mg/kg. The method in brief: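 Neutropenic male OF1 mice (cyclophosphamide 200 mg/kg i.p. + 5-fluorouracil 150 mg/kg i.v., day −1) were infected i.v. with 1 × 10⁴ CFU. Ten mice per group were treated from day 1 and killed by CO₂ on day 5, or on day 4 if moribund. Half of each brain, lung and kidney was homogenized in 1 ml saline. Ten-fold dilutions were plated on PDA for 24 h at 35°C and counted as log₁₀ CFU/g.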

For assay [14], the system named is Cunninghamella bertholletiae. The assay is described as follows: Antifungal activity against Cunninghamella bertholletiae UTHSC 06-1945 infected in neutropenic OF1 mouse assessed as decreased fungal load in kidney at 0.8 mg/kg, iv qd administered 1 day post infection measured after 4 to 5 days relative to untreated control. Set-up: dose 0.8 mg/kg. The method in brief:
as §2

In assay [15] the test system is Cunninghamella bertholletiae. The assay is described as follows: Antifungal activity against Cunninghamella bertholletiae UTSCH 05-2275 infected in diabetic OF1 mouse assessed as decreased fungal load in lung at 0.8 mg/kg, iv qd administered 1 day post infection measured after 4 to 5 days relative to untreated control. Set-up: dose 0.8 mg/kg. The method in brief: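 Diabetic OF1 mice (streptozocin 210 mg/kg i.p.; glucose >250 mg/dl) were infected i.v. with 1 × 10⁵ CFU, with ceftazidime cover. Ten per group were treated from day 1 and killed day 5, or day 4 if moribund. Half-organ homogenates (brain, lung, kidney) in 1 ml saline were serially diluted 10-fold on PDA, incubated 24 h at 35°C, and reported as log₁₀ CFU/g tissue.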

In the case of `CC[C@@H]([C@H](C)O)n1ncn(-c2ccc(N3CCN(c4ccc(OC[C@@H]5CO[C@@](Cn6cncn6)(c6ccc(F)cc6F)C5)cc4)CC3)cc2)c1=O` [POSACONAZOLE], the result in assay [1], in [2], in assay [3], in assay [4], in [5] and in assay [6] was Active. The result in assay [7], in assay [8], in [9] and in assay [10] was Active.

`C[C@@H]1[C@H](O)[C@@H](C)/C=C/C=C/C=C/C=C/C=C/C=C/C=C/[C@H](O[C@@H]2O[C@H](C)[C@@H](O)[C@H](N)[C@@H]2O)C[C@@H]2O[C@](O)(C[C@@H](O)C[C@@H](O)[C@H](O)CC[C@@H](O)C[C@@H](O)CC(=O)O[C@H]1C)C[C@H](O)[C@H]2C(=O)O` [AMPHOTERICIN B]: the outcome in [11], in assay [13] and in [14] was Active. For the same molecule, the result in assay [12] and in assay [15] was inactive.
